Experimental findings from ChEMBL document CHEMBL3259690, “Synthesis, structure-activity relationships, and biological studies of chromenochalcones as potential antileishmanial agents” (J Med Chem, 2014) are described below.

Series [1] concerns J774.A1. Put plainly: Increase in IL-12 production in mouse J774A1 cells infected with Leishmania donovani at IC50 concentration after 24 hrs by sandwich ELISA relative to control. It is filed as functional. An outline of the steps: (§1)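 J774A.1 macrophages (1 × 10⁶) infected with Leishmania at 1:10, treated in 6-well plates at the compound's IC₅₀ concentration, 37 °C, CO₂. Supernatants from normal, infected-untreated and infected-treated cells collected after 24 h. IL-12, TNF-α, IL-10 and TGF-β measured by sandwich ELISA at 450 nm, in pg/mL. Two independent experiments in duplicate, mean ± SD; Student's t test against infected control.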
On the technique in general: ELISA stands for enzyme-linked immunosorbent assay.

Series [2] has as its system J774.A1. Put plainly: Decrease in TGF-beta production in mouse J774A1 cells infected with Leishmania donovani at IC50 concentration after 24 hrs by sandwich ELISA relative to control. It is filed as functional. An outline of the steps: as §1
Series [3] has as its system Leishmania donovani. Put plainly: Antileishmanial activity against intracellular amastigote form of Leishmania donovani MHOM/IN/80/Dd8 expressing luciferase gene infected in mouse J774A1 cells after 72 hrs by luminescence analysis. It is filed as functional, organism-based. The following applies: MHOM/IN/80/Dd8, J774.A1, 72 h. An outline of the steps:
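J774A.1 macrophages (4 × 10⁴/mL, RPMI-1640 + 10% HIFBS, 37 °C, 5% CO₂), after 24 h infected with stationary-phase luciferase promastigotes (4 × 10⁵/mL). Free parasites washed off after 24 h. Compound added at up to 7 dilutions from 40 μM for 72 h. Luminescence read after Steady Glo in PBS. IC₅₀ from four-parameter Hill fit; at least duplicate measurements.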

Series [4] relates to Leishmania donovani. Put plainly: Antileishmanial activity against Leishmania donovani MHOM/IN/80/Dd8 amastigotes infected in syrian golden hamster assessed as decrease in parasite count in spleen at 50 mg/kg/day, po for 5 days measured on day 7 after last dose administration by giemsa staining. Format: functional. The following applies: MHOM/IN/80/Dd8, Spleen. The method in brief: (§2)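 Golden hamsters of either sex infected intracardially with 1 × 10⁷ L. donovani Dd8 amastigotes. After 15−20 days, pretreatment spleen biopsy; animals with +1 grade infection (5−10 amastigotes/100 spleen cell nuclei) used, 5−6 per compound. Aqueous suspensions dosed IP or PO for 5−10 consecutive days starting 2 days after biopsy. Splenic biopsies on day 7 and 28 after last dose, Giemsa counts; PI = 100 − [(ANAT×100)/(INAT×TIUC)].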

Series [5] concerns Leishmania donovani. Put plainly: Induction of early apoptosis in Leishmania donovani MHOM/IN/80/Dd8 promastigotes at 0.78 uM after 72 hrs by Annexin V-FITC/propidium iodide staining based flow cytometry (reference value: 13.70%). It is filed as functional. For orientation: Flow cytometry measures light scatter and fluorescence of single cells or particles in a stream.
The nature of series [6]: Tmax in Syrian golden hamster at 100 mg/kg, po administered via gavage as single dose by HPLC-UV analysis. Format: ADME, organism-based, Mesocricetus auratus. Details: dose 100 mg/kg, route oral. The following applies: in vivo. An outline of the steps: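 Male Syrian golden hamsters (100 ± 15 g) given a single oral dose of 100 mg/kg. Plasma stored at −70 °C and assayed by HPLC-UV. Concentration–time profiles analysed non-compartmentally; values mean ± SD.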

Series [7] has as its system Leishmania donovani. Put plainly: Induction of apoptosis in Leishmania donovani MHOM/IN/80/Dd8 promastigotes assessed as drop in mitochondrial membrane potential at 0.78 uM after 48 hrs by JC-1 dye based flow cytometry (reference value: 5.87%). Format: functional.
The target of the next series is Albumin (Bos taurus, UniProt P02769). Put plainly: Binding affinity to bovine serum albumin at 1 mmol/L by fluorescence spectrophotometer analysis. Format: ADME. The note with it: cattle, isolated protein, 1000 µM. An outline of the steps:
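BSA at 1.00 × 10⁻⁵ mol/L in 0.10 M Tris-HCl, pH 7.4, titrated with successive additions of 1.00 × 10⁻³ mol/L compound stock. Excitation at 280 nm, emission recorded 300−450 nm. Quenching analysed by Stern–Volmer and modified Stern–Volmer equations (τ₀ = 10⁻⁸ s).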

In series [8] the test system is Leishmania donovani. Put plainly: Induction of apoptosis in Leishmania donovani MHOM/IN/80/Dd8 promastigotes assessed as drop in mitochondrial membrane potential at 0.78 uM after 24 hrs by JC-1 dye based flow cytometry (reference value: 5.87%). Format: functional.
A short description of series [9]: In vitro metabolic stability in syrian golden hamster liver S9 fraction at 10 uM in absence of NADPH. It is filed as ADME, Mesocricetus auratus. The note with it: s9, 10 µM. The method in brief:
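Hamster liver S9 (2 mg/mL protein), 50 mM Tris, 20 mM MgCl₂, 2 mM NADPH preincubated 10 min, then compound added at 10 μM final (1% organic) at 37 °C in triplicate. Sampled 0−60 min; no-NADPH control sampled at 0, 15, 30 and 60 min. Quenched with ice-cold methanol, extracted by LLE. Data as % parent remaining versus 0 min; testosterone as positive control.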

Series [10] in a line: Cytotoxicity against African green monkey Vero cells after 72 hrs by MTT assay. Format: cell-based. The following applies: chlorocebus sabaeus. An outline of the steps:
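Vero cells at 1 × 10⁵/mL exposed to seven concentrations from 400 μM at 37 °C, 5% CO₂, for 72 h. MTT (5 mg/mL) added for 2 h at 37 °C, formazan dissolved in DMSO, absorbance read at 544 nm. CC₅₀ estimated by the Huber and Koella method; at least duplicate measurements.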
Background: Tetrazolium dyes change colour on reduction, which living cells bring about.

The test system of series [11] is Leishmania donovani. Put plainly: Antileishmanial activity against Leishmania donovani MHOM/IN/80/Dd8 amastigotes infected in syrian golden hamster assessed as decrease in parasite count in spleen at 100 mg/kg/day, po for 5 days measured on day 28 after last dose administration by giemsa staining. Format: functional. The following applies: MHOM/IN/80/Dd8, Spleen. An outline of the steps: as §2

For another series, the system named is Syrian golden hamster. Put plainly: Toxicity in Syrian golden hamster at 100 mg/kg, po administered via gavage as single dose. It is filed as organism-based, Mesocricetus auratus. On the set-up: dose 100 mg/kg, route oral. The note with it: in vivo.
The test system of series [12] is Leishmania donovani. Put plainly: Antileishmanial activity against Leishmania donovani MHOM/IN/80/Dd8 amastigotes infected in syrian golden hamster assessed as decrease in parasite count in spleen at 100 mg/kg/day, po for 5 days measured on day 7 after last dose administration by giemsa staining. It is filed as functional. The following applies: MHOM/IN/80/Dd8, Spleen. The method in brief: as §2

Sequence of Albumin (P02769 whole entry): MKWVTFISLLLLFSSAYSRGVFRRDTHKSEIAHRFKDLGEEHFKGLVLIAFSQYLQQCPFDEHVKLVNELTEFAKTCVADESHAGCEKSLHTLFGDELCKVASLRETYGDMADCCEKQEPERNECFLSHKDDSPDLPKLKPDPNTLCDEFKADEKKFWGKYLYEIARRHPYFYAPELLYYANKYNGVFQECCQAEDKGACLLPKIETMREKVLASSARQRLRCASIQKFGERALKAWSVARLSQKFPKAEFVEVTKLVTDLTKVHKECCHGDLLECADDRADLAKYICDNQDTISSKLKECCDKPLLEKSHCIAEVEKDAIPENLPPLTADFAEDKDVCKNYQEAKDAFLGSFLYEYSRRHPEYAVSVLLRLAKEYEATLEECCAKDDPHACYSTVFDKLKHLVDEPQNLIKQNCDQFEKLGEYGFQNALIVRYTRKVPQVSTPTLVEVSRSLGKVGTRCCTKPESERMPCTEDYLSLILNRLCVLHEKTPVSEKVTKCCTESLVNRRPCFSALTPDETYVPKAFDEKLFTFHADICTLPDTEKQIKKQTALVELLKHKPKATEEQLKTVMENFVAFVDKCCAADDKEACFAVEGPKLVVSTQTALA

Take `CC(C)=CCCC1(C)C=Cc2c(ccc(C(=O)/C=C/c3cccnc3)c2O)O1` (stereo not given): the “fold change (FC)” value with J774.A1 [1] was determined as 16; with J774.A1 [2], 4.08. Besides, the IC50 (usually the concentration that gives 50% inhibition) in the series on Leishmania donovani [3] was determined as 5.4 µM. Moreover, the inhibition in vivo (as a rule, the drop in the measured response relative to a control, in per cent) at 50 mg/kg/day in the series with Leishmania donovani [4] amounted to 49%. In addition, the Activity is listed as 66.14% in the series on Leishmania donovani [5], 61.67% with Leishmania donovani [7], 31.88% in the series on Leishmania donovani [8] and “Non-toxic” in the series with Syrian golden hamster. Further, in series [6], the Tmax (in general, the time at which the peak concentration occurs) was 37.5 min. Besides, the KSV on Albumin amounted to 2.7 ×10⁵ L/mol. Besides, on Albumin, the Kq worked out at 2.7 ×10¹³ L/mol/s. In [9], the Stability result is listed as “Stable”. Half-maximal cytotoxicity in [10] (CC50 at 72 h) was put at 40.7 µM. Moreover, the inhibition in vivo at 100 mg/kg/day in the series on Leishmania donovani [11] was determined as 84.5%; in the series on Leishmania donovani [12], 84.7%.
